Only some compounds are listed: those with a hit (about 2.2% of all), similar ones and a draw of the others.
PPC-1+TRAIL kill: PPC-1 cancer cell killing with TRAIL present; cell killing (% activity), % at 4 µM or 5 µM; PPC-1 cells + TRAIL, ATPLite viability luminescence; AID 1443; 220,000 tested, 0.41% active;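 active = cell killing above 50% in the first pass at 4 µM, then a duplicate retest at 5 µM averaging 50% or more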
C8 TRAIL sens: caspase-8 TRAIL sensitization; NB7+C8 cells + TRAIL, ATPlite viability luminescence; inhibition (viability loss, TRAIL sensitization), % at 10 µM; 360,000 tested, 1% active; AID 624354;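 active = compounds causing at least 50% loss of cell viability in the single-dose screen, relative to plate controls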
FLuc inh counter: Photinus pyralis luciferase inhibition counter-screen; P08659; ATPLite firefly luciferase biochemical luminescence, 10 min; inhibition, % at 10 µM; 200,000 tested, 1.5% active;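 active = inhibition above about 50% when tested at 10 µM, limit read from the data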
Target sequence (P08659 whole entry, looked up): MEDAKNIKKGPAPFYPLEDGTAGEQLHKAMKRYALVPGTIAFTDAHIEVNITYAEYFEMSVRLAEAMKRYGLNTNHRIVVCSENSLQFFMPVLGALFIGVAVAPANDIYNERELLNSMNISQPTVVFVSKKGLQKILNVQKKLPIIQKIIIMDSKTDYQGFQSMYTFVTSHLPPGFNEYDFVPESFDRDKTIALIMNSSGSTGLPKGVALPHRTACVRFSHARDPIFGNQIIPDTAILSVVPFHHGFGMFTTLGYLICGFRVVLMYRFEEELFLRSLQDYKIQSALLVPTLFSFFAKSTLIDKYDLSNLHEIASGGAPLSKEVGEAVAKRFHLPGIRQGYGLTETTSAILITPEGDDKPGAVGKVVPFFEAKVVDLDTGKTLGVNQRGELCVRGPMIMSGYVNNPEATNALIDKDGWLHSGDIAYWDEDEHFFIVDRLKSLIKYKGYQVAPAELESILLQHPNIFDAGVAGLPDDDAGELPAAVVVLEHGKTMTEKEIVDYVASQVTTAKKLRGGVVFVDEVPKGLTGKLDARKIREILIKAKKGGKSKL
PKD1 inh: inhibitors of human PKD1 kinase. inhibition, % (concentration not given with the values). PKD1 kinase fluorescence polarization assay. AID 797. 200,000 tested, 0.056% active; in the data active = inhibition above about 50%
FLuc stim CS: affects firefly luciferase, flagging false hits in luciferase stimulation screens | P08659 | 200,000 tested, under 10 active | ATPlite luciferase biochemical, luminescence, 10 min; 0 = ATP-free wells, 1 = DMSO control | AID 1027 | activation factor at 10 µM;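 active = luciferase activation factor, scaled between plate controls, of at least 2 with compound at 10 µM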
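Assay system: Luciferase/luciferin reagent mix; Medium: PBS as buffer for the ATP substrate; Dosing: test compounds dosed from 2 mM stocks in 100% DMSO; Times: 10 min, room temperature; Signal: luminescence from luciferase reaction; Read-out: luciferase activation; Controls: No-ATP low control, compound-free enzyme-plus-ATP high control.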
Wee1 degr inh: inhibitors of human Wee1 degradation; P30291; HeLa Luc-Wee1K328M stability, luciferase luminescence; 100% = proteasome inhibitor MG132 effect; reporter increase, % at 5 µM; 220,000 tested, 1.2% active; AID 1321;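 active = activation above the mean of all tested compounds plus 3 SD, set per screening run, cut at about 8.8% in these data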;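 note: cells exposed to compound for 20 h before luminescence read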
Wee1 degr conf: human Wee1 degradation inhibition, confirmation; activation, % at 5 µM; 1,100 tested, 4% active; HeLa Luc-Wee1K328M degradation, luminescence; vehicle 0%, proteasome-blocked wells 100%; shares compounds with Wee1 degr inh; AID 1410; in the data active = activation above about 8.9%
Hits are given with their value; n = inactive; x = not tested or not shown.

SMILES	PPC-1+TRAIL kill	C8 TRAIL sens	FLuc inh counter	PKD1 inh	FLuc stim CS	Wee1 degr inh	Wee1 degr conf
COCCn1c(Cc2ccccc2)nnc1SCC(=O)NC1CCCCC1	x	n	x	x	x	x	x
CCOc1ccc(S(=O)(=O)NCCC(=O)N2CCN(c3ccc(OC)cc3)CC2)cc1	n	n	n	n	n	11	n
CC(=O)N1CCc2cc(N=NC3=C(O)CC(C)(C)CC3=O)ccc21	n	n	n	n	n	17	n
CN(C)c1ccc(NC(=O)CCn2c(=S)oc3ccccc32)cc1	n	n	n	n	n	11	n
O=c1[nH][nH]c2ccccc2c1=O	n	n	x	x	x	14	n
O=C(OCn1ncc(Cl)c(Cl)c1=O)c1ccc(F)cc1	n	x	n	n	n	n	x
CC(=O)Nc1ccc(C(O)(C(F)(F)F)C(F)(F)F)cc1	n	n	n	n	n	12	n
Cc1nc2ccc(F)cc2cc1C(=O)Nc1ccc(Cl)c(Cl)c1	n	n	n	n	n	15	n
Oc1ccc(C=NNC(=S)Nc2ccc(F)cc2)c(O)c1	x	n	x	x	x	x	x
COc1cccc(C2=CC(c3cccc(OC)c3OC)n3nnnc3N2)c1 (stereo not given)	n	n	n	n	n	11	12
Cc1csc(=NC(=O)c2ccccc2)n1C	n	n	n	n	n	n	x
O=c1cc(-c2ccccc2)nc2nc(CCc3ccccc3)[nH]n12	n	n	n	n	n	n	x
CCOc1ccc(CCNC(=O)Cn2ncn3nc(-c4ccc(OC)cc4)cc3c2=O)cc1	x	n	x	x	x	x	x
Cc1ccc(C)c(N2CCN(C(=O)c3ccc(N4CCOCC4)c([N+](=O)[O-])c3)CC2)c1	x	n	x	x	x	x	x
c1ccc(-c2nc3cccnc3nc2-c2ccccc2)cc1	x	n	x	x	x	x	x
Cc1ccc(Nc2ccccc2)cc1	n	n	n	n	n	n	x
Cc1ccc(N2CCN(c3ccc(NCc4nc5ccccc5n4C)cc3)CC2)cc1	n	n	n	n	n	n	x
CCOc1ccc(-c2cc(C(=O)NN3CCN(C)CC3)c3cc(Cl)ccc3n2)cc1	n	x	n	n	n	11	n
CCCCCN(C(=O)CCC(=O)OCC(=O)Nc1cccc(SC)c1)c1c(N)n(CCCC)c(=O)[nH]c1=O	x	n	x	x	x	x	x
CC1CCCN(CC(O)COC(c2ccccc2)c2ccccc2)C1 (stereo not given)	n	n	n	n	n	12	n
Cc1nc(NC(=O)c2ccc3c(c2)OCO3)ccc1Br	n	n	n	n	n	19	n
Cc1cccc2sc(NNC(=O)c3cc(=O)c4ccccc4o3)nc12	n	n	n	n	n	n	x
COc1ccc(C(=O)C=Cc2ccc3c(c2)OCO3)cc1OC	x	n	x	x	x	x	x
Cn1c(SCC2CCCO2)nnc1-c1ccc([N+](=O)[O-])cc1 (stereo not given)	n	n	n	n	n	13	n
Cc1ccc(NC(=O)COC(=O)[C@H](C)N2C(=O)C3CC=CCC3C2=O)cc1S(=O)(=O)N(C)C (stereo not given in full)	n	n	n	n	n	14	n
SMILES	PPC-1+TRAIL kill	C8 TRAIL sens	FLuc inh counter	PKD1 inh	FLuc stim CS	Wee1 degr inh	Wee1 degr conf
COc1cc(OC)cc(C(=O)NC2CCSC2=O)c1 (stereo not given)	n	n	n	n	n	12	n
Cc1ccc(CSCC(=O)N2CCOCC2)cc1	n	n	n	n	n	13	n
O=C(Nc1ccccc1Cl)OCC#CCOC(=O)Nc1ccccc1Cl	x	n	x	x	x	x	x
O=C(CSc1nc2ccccc2c(=O)n1-c1ccc(F)cc1)Nc1ccc(Cl)c(S(=O)(=O)N2CCOCC2)c1	n	n	n	n	n	14	n
O=C(Cc1ccc(Cl)cc1)NCCc1cnc[nH]1	x	n	x	x	x	x	x
COC(=O)c1cccc(NC(=O)c2ccc3c(c2)C(=O)N(CC2CCCO2)C3=O)c1 (stereo not given)	n	n	n	n	n	n	x
O=C(C[n+]1ccccc1)N/N=C/c1cc(Br)ccc1O	x	n	x	x	x	x	x
CN(C(=O)COC(=O)c1cnc(Cl)c(Cl)c1)C1CCS(=O)(=O)C1 (stereo not given)	n	n	n	n	n	n	x
CN(Cc1ccccc1F)c1nc(-c2cccs2)nc2ccccc12	n	n	n	n	n	14	n
O=C(Nc1cc(Cl)ccc1Cl)C1Cc2ccccc2O/C1=N\O (stereo not given)	x	n	x	x	x	x	x
Cc1ccc(NC(=S)N/N=C/c2cccn2Cc2ccccc2F)cc1	n	n	x	x	x	19	n
C/C(=N\NC(=O)c1ccccc1)c1ccc(NC(=O)c2cccs2)cc1	n	n	n	n	n	13	n
O=C(Nc1ccccc1NC(=O)NC1CCCCC1)NC1CCCCC1	n	n	n	n	n	n	x
CCCNC(=O)N1CCN(S(C)(=O)=O)CC1	n	n	n	n	n	n	x
Cc1ccc(NC(=O)C2(NC(=O)c3ccccn3)CCCCC2)cc1Br	n	n	n	n	n	n	x
O=C(O)CCCC(=O)N1CCCC1	n	n	n	n	n	n	x
CN(C)C(=S)NC(=O)C12CC3(C)CC(C)(CC(C)(C3)C1)C2	n	n	x	x	x	11	n
Cc1cc(/C=C2\SC(=S)NC2=O)c(C)n1-c1ccccc1	n	n	x	x	x	15	n
Cn1c(Nc2ccccc2)nc2ccccc21	x	n	x	x	x	x	x
CCN(CC(=O)Nc1ccc2c(c1)OCCO2)C(=O)c1cc(=O)[nH]c2ccccc12	x	n	x	x	x	x	x
CC(c1ccccc1)n1cc(C(=O)NCC2COc3ccccc3O2)nn1 (stereo not given)	n	n	n	n	n	15	n
O=C1NC(=S)CN1c1ccccc1	n	n	x	x	x	n	x
Cn1c(NC(=O)Cc2cccc3ccccc23)cc(=O)n(C)c1=O	n	n	n	n	n	13	n
CC1=NC(=O)C(N=Nc2ccccc2)N1c1ccccc1 (stereo not given)	n	n	n	n	n	n	x
O=C(CCS(=O)(=O)c1ccccc1)Nc1nc2cc3c(cc2s1)OCCO3	x	n	x	x	x	x	x
O=C(NNC(=S)Nc1cccc(C(F)(F)F)c1)c1ccccc1Cl	n	n	n	n	n	12	n
CCN(CC(=O)NCc1cccs1)c1ccc(S(=O)(=O)N2CCCC2)cn1	n	n	n	n	n	14	n
CC(=O)c1cnc2c(-c3ccc(Cl)cc3)cnn2c1C	n	n	n	n	n	n	x
